Data from ChEMBL document CHEMBL1125014, “Synthesis and structure-activity relationships of new 9-N-alkyl derivatives of 9(S)-erythromycylamine” (1990).
In brackets after ≈: the same amount, converted by molar mass.

Legend:
Rattus norvegicus [1] = species: Rattus norvegicus; assay: Fluid concentration in liver tissue was determined in rats at 2 hr; type: functional
How it was run: (§1)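 Rats dosed by gavage at 20 mg/kg; lung, liver, kidney, urine and serum sampled at 0.5, 1, 2, 4 and 6 h after dosing. Antibiotic measured by microbiological assay with Micrococcus luteus seeded in Antibiotic Medium 1. Zone sizes were read against the standard curve for the same compound. Each value is the average of three rats per time point.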

Rattus norvegicus [2] = species: Rattus norvegicus; assay: Fluid concentration in urine was determined in rats at 1 hr; type: functional; how it was run: as §1
Rattus norvegicus [3] = species: Rattus norvegicus
Mus musculus [4] = species: Mus musculus
Rattus norvegicus [5] = species: Rattus norvegicus; assay: Fluid concentration in kidney tissue was determined in rats at 6 hr; type: functional
How it was run: (§2)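 Rats were gavaged at 20 mg/kg and tissues sampled 0.5–6 h after dosing. Drug was assayed microbiologically with Micrococcus luteus seeded in Antibiotic Media 1. Zone sizes were read against each compound's own standard curve. Values are the mean of three rats per time point, in μg/g.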

Rattus norvegicus [6] = species: Rattus norvegicus; remark: listed apart in the source
Rattus norvegicus [7] = assay: Plasma concentration in rats was determined by oral administration, 20 mg/kg at 4 hr; type: functional, organism-based; set-up: dose 20 mg/kg
How it was run: (§3)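 Peripheral plasma antibiotic levels in rats given 20 mg/kg orally or subcutaneously. Plasma was sampled at timed points after dosing. Levels were measured by microbiological agar assay with Micrococcus luteus seeded in Antibiotic Media 1, reading zone sizes, and were calculated from a standard curve for the appropriate compound. Each value is the average of three rats per time point, in μg/mL.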

Rattus norvegicus [8] = assay: Plasma concentration in rats was determined by subcutaneous administration, 20 mg/kg at 2 hr; type: functional, organism-based; set-up: dose 20 mg/kg; how it was run: as §3
Enterococcus faecalis [9] = assay: MIC value was measured against streptococcus faecalis X66; type: functional
How it was run: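 Susceptibility determined by standard agar-dilution method against a panel of bacterial strains.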

Rattus norvegicus [10] = species: Rattus norvegicus; assay: Fluid concentration in urine was determined in rats at 2 hr; type: functional; how it was run: as §1
Mus musculus [11] = species: Mus musculus; remark: listed apart in the source
Rattus norvegicus [12] = species: Rattus norvegicus; assay: Fluid concentration in liver tissue was determined in rats at 6 hr; type: functional; how it was run: as §1
Mus musculus [13] = assay: ED50 value was measured by sc administration against streptococcus pyogenes infection in mice (in vivo, in experiment 3); type: functional
Rattus norvegicus [14] = species: Rattus norvegicus; assay: Fluid concentration in kidney tissue was determined in rats at 2 hr; type: functional; how it was run: as §2
Mus musculus [15] = species: Mus musculus; remark: listed apart in the source
Rattus norvegicus [16] = species: Rattus norvegicus; assay: Fluid concentration in urine was determined in rats at 0.5 hr; type: functional; how it was run: as §1
Rattus norvegicus [17] = species: Rattus norvegicus; remark: listed apart in the source
Mus musculus [18] = species: Mus musculus; remark: listed apart in the source
Mus musculus [19] = assay: Plasma concentration of compound in mice by oral administration, 20 mg/kg at 4 hr; type: functional, organism-based; set-up: dose 20 mg/kg
How it was run: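 Peripheral plasma antibiotic levels in mice after a 20 mg/kg oral dose, sampled at timed points after administration. Levels were measured by microbiological agar assay with Micrococcus luteus seeded in Antibiotic Media 1, reading zone sizes, and were calculated from a standard curve for the appropriate compound. Each value is the average of five mice per time point, in μg/mL.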

Mus musculus [20] = species: Mus musculus; remark: listed apart in the source
Rattus norvegicus [21] = species: Rattus norvegicus; remark: listed apart in the source
Rattus norvegicus [22] = species: Rattus norvegicus; assay: Fluid concentration in kidney tissue was determined in rats at 0.5 hr; type: functional; how it was run: as §2
Rattus norvegicus [23] = assay: Plasma concentration in rats was determined by oral administration, 20 mg/kg at 1 hr; type: functional, organism-based; set-up: dose 20 mg/kg; how it was run: as §3
Mus musculus [24] = assay: Plasma concentration in mice was determined by oral administration, 20 mg/kg at 4 h; type: functional, organism-based; set-up: dose 20 mg/kg
How it was run: (§4)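 Mice given 20 mg/kg orally or subcutaneously; peripheral plasma sampled at 5, 20 and 40 min and at 1, 2 and 4 h after dosing. Microbiological assay used Micrococcus luteus seeded in Antibiotic Medium 1, with zone sizes converted by the compound's own standard curve. Each value is the average of five mice per time point.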

Rattus norvegicus [25] = assay: Plasma concentration in rats was determined by subcutaneous administration, 20 mg/kg at 40 min; type: functional, organism-based; set-up: dose 20 mg/kg; how it was run: as §3
Rattus norvegicus [26] = species: Rattus norvegicus; assay: Fluid concentration in urine tissue was determined in rats at 4 h; type: functional; how it was run: as §1
Mus musculus [27] = assay: Plasma concentration in mice was determined by oral administration, 20 mg/kg at 2 h; type: functional, organism-based; set-up: dose 20 mg/kg; how it was run: as §4
Rattus norvegicus [28] = species: Rattus norvegicus; assay: Fluid concentration in serum tissue was determined in rats at 6 h; type: functional; how it was run: as §1
Rattus norvegicus [29] = species: Rattus norvegicus; assay: Fluid concentration in kidney tissue was determined in rats at 6 h; type: functional; how it was run: as §2
Rattus norvegicus [30] = species: Rattus norvegicus; assay: Fluid concentration in urine tissue was determined in rats at 0.5 h; type: functional; how it was run: as §1
Rattus norvegicus [31] = species: Rattus norvegicus; assay: Fluid concentration in kidney tissue was determined in rats at 0.5 h; type: functional; how it was run: as §2
Rattus norvegicus [32] = assay: Plasma concentration in rats was determined by subcutaneous administration, 20 mg/kg at 1 h; type: functional, organism-based; set-up: dose 20 mg/kg; how it was run: as §3
Rattus norvegicus [33] = species: Rattus norvegicus; assay: Fluid concentration in urine tissue was determined in rats at 6 h; type: functional; how it was run: as §1
Enterococcus faecalis [34] = assay: MIC value was measured against streptococcus faecalis.; type: functional
Mus musculus [35] = assay: ED50 value was measured by po administration against staphylococcus aureus infection in mice (in vivo, in experiment 2); type: functional
How it was run: (§5)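 Infected mice were dosed orally or subcutaneously at 1 and 5 h postinfection, 0.25 mL of antibiotic solution in 10% aqueous ethanol per dose. Tartaric acid was added where needed for solubility. Several dose concentrations were tested to give the ED50.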

Mus musculus [36] = assay: ED50 value was measured by sc administration against streptococcus pneumoniae infection in mice (in vivo, in experiment 2); type: functional; how it was run: as §5
Rattus norvegicus [37] = species: Rattus norvegicus; assay: Fluid concentration in liver tissue was determined in rats at 2 h; type: functional; how it was run: as §1
Mus musculus [38] = assay: ED50 value was measured by po administration against streptococcus pneumoniae infection in mice (in vivo, in experiment 2); type: functional; how it was run: as §5
Rattus norvegicus [39] = species: Rattus norvegicus; assay: Fluid concentration in liver tissue was determined in rats at 4 h; type: functional; how it was run: as §1
Rattus norvegicus [40] = assay: Plasma concentration in rats was determined by subcutaneous administration, 20 mg/kg at 4 h; type: functional, organism-based; set-up: dose 20 mg/kg; how it was run: as §3
Rattus norvegicus [41] = species: Rattus norvegicus; assay: Fluid concentration in urine tissue was determined in rats at 1 h; type: functional; how it was run: as §1
Rattus norvegicus [42] = assay: Plasma concentration in rats was determined by subcutaneous administration, 20 mg/kg at 8 h; type: functional, organism-based; set-up: dose 20 mg/kg; how it was run: as §3
Rattus norvegicus [43] = species: Rattus norvegicus; assay: Fluid concentration in liver tissue was determined in rats at 6 h; type: functional; how it was run: as §1
Mus musculus [44] = assay: ED50 value was measured by po administration against streptococcus pyogenes infection in mice (in vivo, in experiment 2); type: functional; how it was run: as §5
Mus musculus [45] = assay: Plasma concentration in mice was determined by oral administration, 20 mg/kg at 5 min; type: functional, organism-based; set-up: dose 20 mg/kg; how it was run: as §4
Rattus norvegicus [46] = species: Rattus norvegicus; assay: Fluid concentration in urine tissue was determined in rats at 2 h; type: functional; how it was run: as §1
Rattus norvegicus [47] = species: Rattus norvegicus; assay: Fluid concentration in kidney tissue was determined in rats at 4 h; type: functional; how it was run: as §2
Rattus norvegicus [48] = species: Rattus norvegicus; assay: Fluid concentration in kidney tissue was determined in rats at 2 h; type: functional; how it was run: as §2
Rattus norvegicus [49] = species: Rattus norvegicus; assay: Fluid concentration in serum tissue was determined in rats at 4 h; type: functional; how it was run: as §1
Rattus norvegicus [50] = species: Rattus norvegicus; assay: Fluid concentration in serum tissue was determined in rats at 0.5 h; type: functional; how it was run: as §1
Rattus norvegicus [51] = assay: Plasma concentration in rats was determined by subcutaneous administration, 20 mg/kg at 2 h; type: functional, organism-based; set-up: dose 20 mg/kg; how it was run: as §3
Rattus norvegicus [52] = species: Rattus norvegicus; assay: Fluid concentration in serum tissue was determined in rats at 1 h; type: functional; how it was run: as §1
Rattus norvegicus [53] = species: Rattus norvegicus; assay: Fluid concentration in serum tissue was determined in rats at 2 h; type: functional; how it was run: as §1

Structure (SMILES): CC[C@H]1OC(=O)[C@H](C)[C@@H](O[C@H]2C[C@@](C)(OC)[C@@H](O)[C@H](C)O2)[C@H](C)[C@@H](O[C@@H]2O[C@H](C)C[C@H](N(C)C)[C@H]2O)[C@](C)(O)C[C@@H](C)C(=O)[C@H](C)[C@@H](O)[C@]1(C)O [ERYTHROMYCIN]
- Activity (Rattus norvegicus [1]): 0.04 µg/mL
- Activity (Rattus norvegicus [2]): 10.8 µg/mL
- Plasma concentration (Rattus norvegicus [3]): 0.7 µg/mL
- Plasma concentration (Mus musculus [4]): 0 µg/mL
- Activity (Rattus norvegicus [5]): 0 µg/mL
- Plasma concentration (Rattus norvegicus [6]): 1.31 µg/mL
- Plasma concentration (Rattus norvegicus [7]): 0.02 µg/mL
- Plasma concentration (Rattus norvegicus [8]): 1.06 µg/mL
- MIC (Enterococcus faecalis [9]): 0.06 µg/mL (≈ 0.0818 µM)
- Activity (Rattus norvegicus [10]): 2.5 µg/mL
- Plasma concentration (Mus musculus [11]): 0.01 µg/mL
- Activity (Rattus norvegicus [12]): 0 µg/mL
- ED50 (Mus musculus [13]): 2.8 mg/kg
- Activity (Rattus norvegicus [14]): 0 µg/mL
- Plasma concentration (Mus musculus [15]): 0.1 µg/mL
- Activity (Rattus norvegicus [16]): 7.5 µg/mL
- Plasma concentration (Rattus norvegicus [17]): 1.21 µg/mL
- Plasma concentration (Mus musculus [18]): 0.01 µg/mL
- Plasma concentration (Mus musculus [19]): 0 µg/mL
- Plasma concentration (Mus musculus [20]): 0 µg/mL
- Plasma concentration (Rattus norvegicus [21]): 1.16 µg/mL
- Activity (Rattus norvegicus [22]): 0.17 µg/mL
- Plasma concentration (Rattus norvegicus [23]): 0.04 µg/mL

Structure (SMILES): CCCN[C@@H]1[C@H](C)[C@@H](O)[C@](C)(O)[C@@H](CC)OC(=O)[C@H](C)[C@@H](OC2CC(C)(OC)C(O)C(C)O2)[C@H](C)[C@@H](OC2OC(C)CC(N(C)C)C2O)[C@](C)(O)C[C@H]1C (stereo partly drawn)
- Plasma concentration (Mus musculus [24]): 0.06 µg/mL
- Plasma concentration (Rattus norvegicus [25]): 0.14 µg/mL
- Activity (Rattus norvegicus [26]): 18.63 µg/mL
- Plasma concentration (Mus musculus [27]): 0.07 µg/mL
- Activity (Rattus norvegicus [28]): 0.05 µg/mL
- Activity (Rattus norvegicus [29]): 3.21 µg/mL
- Activity (Rattus norvegicus [30]): 3.92 µg/mL
- Activity (Rattus norvegicus [31]): 0.1 µg/mL
- Plasma concentration (Rattus norvegicus [32]): 0.14 µg/mL
- Activity (Rattus norvegicus [33]): 11.3 µg/mL
- MIC (Enterococcus faecalis [34]): 0.12 µg/mL (≈ 0.154 µM)
- ED50 (Mus musculus [35]): 25 mg/kg
- ED50 (Mus musculus [36]): 2.1 mg/kg
- Activity (Rattus norvegicus [37]): 2.99 µg/mL
- ED50 (Mus musculus [38]): 13 mg/kg
- Activity (Rattus norvegicus [39]): 3.06 µg/mL
- Plasma concentration (Rattus norvegicus [40]): 0.23 µg/mL
- Activity (Rattus norvegicus [41]): 3.78 µg/mL
- Plasma concentration (Rattus norvegicus [42]): 0.24 µg/mL
- Activity (Rattus norvegicus [43]): 1.19 µg/mL
- ED50 (Mus musculus [44]): 6 mg/kg
- Plasma concentration (Mus musculus [45]): 0 µg/mL
- Activity (Rattus norvegicus [46]): 4.8 µg/mL
- Activity (Rattus norvegicus [47]): 4.28 µg/mL
- Activity (Rattus norvegicus [48]): 3.25 µg/mL
- Activity (Rattus norvegicus [49]): 0.12 µg/mL
- Activity (Rattus norvegicus [50]): 0.15 µg/mL
- Plasma concentration (Rattus norvegicus [51]): 0.18 µg/mL
- Activity (Rattus norvegicus [52]): 0.04 µg/mL
- Activity (Rattus norvegicus [53]): 0.23 µg/mL
